Experimental findings from ChEMBL document CHEMBL3804776, “Synthesis and Evaluation of Macrocyclic Peptide Aldehydes as Potent and Selective Inhibitors of the 20S Proteasome” (ACS Med Chem Lett, 2016) are described below.

The species named for one assay is Homo sapiens. The assay is described as follows: Inhibition of chymotrypsin (unknown origin) using Suc-LLVY-AMC as substrate at 100 uM by fluorometric assay. The procedure, abridged:
(§1)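 Fluorometric kinetic enzyme assay run at a single inhibitor concentration of 100 μM. The outcome was scored as whether inhibition occurred at that concentration.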

Assay [1] has as its target T1, Cathepsin B (Homo sapiens, UniProt P07858). Nature of the assay: Inhibition of human liver cathepsin B using Cbz-RR-AMC as substrate at 100 uM by fluorometric assay. Summed up:
as §1

Assay [2] is described as follows: Inhibition of chymotrypsin-like activity of rabbit 20S proteasome using Suc-LLVY-AMC substrate incubated at 37 degC by fluorometric assay. Further details: species or system Oryctolagus cuniculus.
Assay [3] has as its target T2, Calpain-2 catalytic subunit (Homo sapiens) (UniProt P17655).
T2 sequence (whole entry): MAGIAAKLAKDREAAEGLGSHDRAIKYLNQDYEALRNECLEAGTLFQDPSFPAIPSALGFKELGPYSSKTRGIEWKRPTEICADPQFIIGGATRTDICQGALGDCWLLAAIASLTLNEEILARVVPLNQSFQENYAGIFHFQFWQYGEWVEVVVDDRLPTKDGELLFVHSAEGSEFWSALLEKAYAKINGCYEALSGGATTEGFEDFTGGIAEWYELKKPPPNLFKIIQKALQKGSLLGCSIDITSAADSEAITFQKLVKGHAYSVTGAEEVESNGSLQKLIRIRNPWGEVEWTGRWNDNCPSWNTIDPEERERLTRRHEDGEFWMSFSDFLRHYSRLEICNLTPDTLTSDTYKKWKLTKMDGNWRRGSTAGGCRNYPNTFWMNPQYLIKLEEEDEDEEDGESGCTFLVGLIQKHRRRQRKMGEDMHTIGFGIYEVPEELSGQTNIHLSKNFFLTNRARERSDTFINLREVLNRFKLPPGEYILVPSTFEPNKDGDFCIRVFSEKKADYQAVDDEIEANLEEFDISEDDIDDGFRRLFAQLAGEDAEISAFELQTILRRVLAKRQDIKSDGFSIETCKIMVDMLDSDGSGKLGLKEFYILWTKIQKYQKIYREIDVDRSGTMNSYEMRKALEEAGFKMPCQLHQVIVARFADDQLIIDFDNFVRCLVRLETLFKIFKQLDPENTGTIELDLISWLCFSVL
The assay is described as follows: Inhibition of m-calpain (unknown origin) using Suc-LY-AMC as substrate at 100 uM by fluorometric assay. The procedure, abridged: as §1

The test system of assay [4] is HeLa. The assay is described as follows: Inhibition of 26S proteasome in IL1beta-induced human HeLa cells assessed as reduction in IkappaBalpha degradation at 300 nM to 20 uM preincubated for 2 hrs followed by IL1beta stimulation.
For assay [5], the species on record is Oryctolagus cuniculus. Nature of the assay: Inhibition of PGPH-like activity of rabbit 20S proteasome using Cbz-LLE-AMC substrate at 100 uM incubated at 37 degC by fluorometric assay. The procedure, abridged: as §1
Assay [6] has as its system HeLa. The assay is described as follows: Inhibition of 26S proteasome in TNFalpha-induced human HeLa cells assessed as reduction in NFkappaB-DNA binding at 20 uM preincubated for 2 hrs followed by TNFalpha stimulation by EMSA. Format: cell-based. The procedure, abridged:
(§2)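 HeLa cells were preincubated for 2 h with 20 μM compound before TNFα stimulation. IκBα S32/36 phosphorylation and IκBα levels were assessed by Western blot (β-actin loading control). NF-κB DNA binding was measured by electrophoretic mobility shift assay.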

Assay [7] concerns HeLa. Nature of the assay: Inhibition of 26S proteasome in TNFalpha-induced human HeLa cells assessed as reduction in NFkappaB-DNA binding at 300 nM to 20 uM preincubated for 2 hrs followed by TNFalpha stimulation by EMSA. Format: cell-based. The procedure, abridged:
(§3)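 Dose-response in HeLa cells: compound at 0.1, 0.3, 1, 3, 10 and 20 μM before TNFα stimulation, with handling as in the single-dose experiment. Accumulation of phospho-IκBα (S32/36) was measured by Western blot with β-actin as loading control. NF-κB DNA binding was measured by EMSA.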

In assay [8] the test system is HeLa. The assay is described as follows: Inhibition of 26S proteasome in TNFalpha-induced human HeLa cells assessed as accumulation of phosphorylated IkappaBalpha at 300 nM to 20 uM preincubated for 2 hrs followed by TNFalpha stimulation by Western blot analysis. The class given is cell-based. Summed up:
as §3
(In general: Immunoblotting shows a protein as a band on a membrane.)

The species entered for assay [9] is Oryctolagus cuniculus. Nature of the assay: Inhibition of trypsin-like activity of rabbit 20S proteasome using Cbz-ARR-AMC substrate at 100 uM incubated at 37 degC by fluorometric assay. Summed up:
as §1

Assay [10] relates to HeLa. The assay is described as follows: Inhibition of 26S proteasome in TNFalpha-induced human HeLa cells assessed as reduction in IkappaBalpha degradation at 20 uM preincubated for 2 hrs followed by TNFalpha stimulation by Western blot analysis. The class given is cell-based. Summed up: as §2
Assay [11] concerns HeLa. Nature of the assay: Inhibition of 26S proteasome in IL1beta-induced human HeLa cells assessed as reduction in NFkappaB-DNA binding at 20 uM preincubated for 2 hrs followed by IL1beta stimulation by EMSA. Format: cell-based. Summed up:
(§4)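 HeLa human cervix carcinoma cells were pretreated with compound at 20 μM for 2 h, then stimulated with IL-1β. Read-outs were Western blot for IκBα phosphorylation (S32/36) and IκBα degradation, with β-actin as loading control, and EMSA for NF-κB DNA binding.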
A general note: A gel shift assay detects complexes by their altered migration in electrophoresis.

Assay [12] has as its system HeLa. Nature of the assay: Inhibition of 26S proteasome in IL1beta-induced human HeLa cells assessed as phosphorylation of IkappaBalpha at 20 uM preincubated for 2 hrs followed by IL1beta stimulation by Western blot analysis. Format: cell-based. Summed up:
as §4

The nature of assay [13]: Selectivity ratio of Ki for m-calpain (unknown origin) to Ki for chymotrypsin-like activity of rabbit 20S proteasome.
In assay [14] the test system is HeLa. Nature of the assay: Inhibition of 26S proteasome in TNFalpha-induced human HeLa cells assessed as phosphorylation of IkappaBalpha at 20 uM preincubated for 2 hrs followed by TNFalpha stimulation by Western blot analysis. Format: cell-based. Summed up: as §2
For assay [15], the target named is T3, Calpain-2 catalytic subunit (Homo sapiens, UniProt P17655).
T3 sequence (P17655 whole entry): T2 sequence (whole entry)
The assay is described as follows: Inhibition of m-calpain (unknown origin) using Suc-LY-AMC as substrate by fluorometric assay.

Assay [16] is described as follows: Selectivity ratio of Ki for human liver cathepsin B to Ki for chymotrypsin-like activity of rabbit 20S proteasome.
Assay [17] deals with HeLa. The assay is described as follows: Inhibition of 26S proteasome in IL1beta-induced human HeLa cells assessed as reduction in IkappaBalpha degradation at 20 uM preincubated for 2 hrs followed by IL1beta stimulation by Western blot analysis. The class given is cell-based. Summed up: as §4
In assay [18] the target is T1, Cathepsin B. The assay is described as follows: Inhibition of human liver cathepsin B using Cbz-RR-AMC as substrate by fluorometric assay.
Assay [19] can be described thus: Inhibition of trypsin-like activity of rabbit 20S proteasome using Cbz-ARR-AMC substrate incubated at 37 degC by fluorometric assay. Further details: species or system Oryctolagus cuniculus.
The nature of assay [20]: Inhibition of PGPH-like activity of rabbit 20S proteasome using Cbz-LLE-AMC substrate incubated at 37 degC by fluorometric assay. Further details: species or system Oryctolagus cuniculus.

pKi: −log10 of the molar value. Calls of active or inactive are those of the source. No cut-off for these calls is given here. Residues, ends and D or L forms follow the SMILES beside them. *: point of attachment. Cbz = O=C(OCc1ccccc1)*

Turning to `CC(C)C[C@H](NC(=O)[C@H](Cc1ccccc1)NC(=O)c1cnccn1)B(O)O` [BORTEZOMIB], the inhibition entry (in the assay listed under Homo sapiens; at Cathepsin B [1]; in assay [3]) was “inactive” throughout. Also, in assay [2], the pKi is 7.62.
Regarding `CC(C)C[C@H](NC(=O)[C@H](CCc1ccccc1)NC(=O)CN1CCOCC1)C(=O)N[C@@H](Cc1ccccc1)C(=O)N[C@@H](CC(C)C)C(=O)[C@@]1(C)CO1` [CARFILZOMIB], the inhibition result (in the assay filed under Homo sapiens; at Cathepsin B [1]; in assay [3]) was “inactive” each time. Besides, the pKi in [2] was 7.59.
In the case of `COc1ccc(C[C@@H]2NC(=O)[C@@H](NC(=O)OCc3ccccc3)Cc3ccc([N+](=O)[O-])c(c3)Oc3ccc(cc3)C[C@@H](C(=O)N[C@H](C=O)CC(C)C)NC2=O)cc1`, the inhibition entry in the assay listed under Homo sapiens, in the assay listed under Oryctolagus cuniculus [5] and in the assay filed under Oryctolagus cuniculus [9] was “inactive” each time. Further, the inhibition entry in the assay with HeLa [4], in the assay with HeLa [6], in the assay on HeLa [7], in the assay with HeLa [8], with HeLa [10] and in the assay with HeLa [11] was “Active” each time. Moreover, the inhibition entry with HeLa [12], with HeLa [14] and in the assay with HeLa [17] was “Active” each time. Besides, the Ratio Ki in assay [13] is 55; in [16] it was 550. In addition, the results for the pKi (in assay [2]; in assay [15]; on Cathepsin B [18]) were 7.26, 5.53 and 4.52, respectively.
Consider `COc1ccc(C[C@H](NC(=O)[C@H](Cc2ccccc2)NC(=O)OCc2ccccc2)C(=O)N[C@@H](Cc2ccccc2)C(=O)N[C@H](C=O)CC(C)C)cc1` (Cbz-FY(Me)FL-aldehyde), for which the inhibition result in the assay filed under Homo sapiens is “inactive”. Further, the Ratio Ki in [13] was found to be 61; in assay [16] it was 80. Moreover, the pKi is 7.55 in assay [2], 5.77 in assay [15] and 5.64 at Cathepsin B [18].
Turning to `CC(C)C[C@@H](C=O)NC(=O)[C@@H]1Cc2ccc(cc2)Oc2cc(ccc2[N+](=O)[O-])C[C@H](NC(=O)OCc2ccccc2)C(=O)N[C@@H](CC(C)C)C(=O)N1`, the inhibition entry in the assay listed under Homo sapiens and in the assay filed under Oryctolagus cuniculus [5] was “inactive” throughout. Further, the inhibition entry in the assay on HeLa [4], with HeLa [6], in the assay on HeLa [7], in the assay with HeLa [8], in the assay on HeLa [10] and in the assay with HeLa [11] was “Active” throughout. For the same molecule, the inhibition result in the assay with HeLa [12], in the assay on HeLa [14] and in the assay with HeLa [17] was “Active” in each case. The pKi in assay [19] is 5.09; in assay [2], 6.62; in [15], 5.69; at Cathepsin B [18] it was 5.52. Besides, the Ratio Ki in [13] was 8.
In the case of `CC(C)C[C@@H](C=O)NC(=O)[C@H](CC(C)C)NC(=O)[C@H](CC(C)C)NC(=O)OCc1ccccc1` [MG-132] (Cbz-Leu-Leu-Leu-aldehyde), the inhibition entry in the assay filed under Homo sapiens and in the assay listed under Oryctolagus cuniculus [9] was “inactive” throughout. Moreover, the pKi is 5.43 in [20], 7.20 in [2], 6.19 in [15] and 6.64 on Cathepsin B [18]. Moreover, the inhibition result with HeLa [4], with HeLa [6], in the assay with HeLa [7], in the assay with HeLa [8], with HeLa [10] and with HeLa [11] was “Active” each time. The inhibition entry with HeLa [12], in the assay on HeLa [14] and in the assay on HeLa [17] was “Active” in each case. Moreover, the Ratio Ki in [13] is 10; in [16] it was 4.

One may read the pKi as −log10 of the Ki, conventionally taken in molar units.
